Assay results: the array DNA melting data of Ke et al. (doi:10.1101/2024.01.08.574731)

Experiments:
[1] = folding enthalpy; higher = less favourable; fluorescence melt of hairpins on a sequencing array, two-state fit; conditions: sodium 0.088 M
Outline: (§1)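 Folding enthalpy and melting temperature were estimated with bootstrapped two-state fits and combined across four replicates by inverse-variance weighting, with fitted temperatures raised by 9.35 °C to match UV melts. The data were Cy3 fluorescence of library hairpins, with annealed Cy3 and quencher oligos, on a sequenced MiSeq flow cell in 50 mM Na-HEPES pH 8.0, 25 mM NaCl, imaged in 2.5 °C steps up to 60 °C and normalised to pre-quench Cy3 and control constructs.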

[2] = melting temperature; fluorescence melt of hairpins on a sequencing array, two-state fit, raised by 9.35 °C to match UV melts; conditions: sodium 0.088 M
Outline: as §1

Row | Sequence | folding enthalpy [1] | Tm [2]
1 | GGTCTGGGAAACCGGATC (.((.((....)).)).) | -23.2 kcal/mol | 40 °C
2 | GATCTAGACTAGATC ((((((...)))))) | -36.6 kcal/mol | 40.8 °C
3 | GAGCAAGCGAAAGCTCTC (((..(((....)))))) | -11.6 kcal/mol | 35.1 °C
4 | GCTATACGAAAGTAGAGC (((.(((....))).))) | -38.3 kcal/mol | 53.4 °C
5 | GGGACCGAAAGGTATCCC ((((((....)))..))) | -18.1 kcal/mol | 47.7 °C
6 | GTCCATCCGAAAGGAGAC (((..(((....)))))) | -14.8 kcal/mol | 24.8 °C
7 | GCGGACGGAAACGCCCAC (.((.((....)).)).) | -18.9 kcal/mol | 36.6 °C
8 | GTGAAAACGAAAGTTCAC (((..(((....)))))) | -21.7 kcal/mol | 38.4 °C
9 | GATCCCGTTGGGATC ((((((...)))))) | -31.5 kcal/mol | 64.4 °C
10 | GTATCGGGAAACTGATAC (((((.(....).))))) | -37.3 kcal/mol | 45.3 °C
11 | GATCGACCTTCGATC ((((((...)))))) | -35.6 kcal/mol | 51 °C
12 | GCTCGGCGAAAGCAGCGC ((.(.((....)).).)) | -14 kcal/mol | 58.5 °C
13 | TTAGTGAAAACTAA (((((....))))) | -8.57 kcal/mol | 27.8 °C
14 | GGACTTGGAAACGAGTCC (((((.(....).))))) | -39.4 kcal/mol | 52.4 °C
15 | GATCGCTCCCGCGATC ((((((....)))))) | -34.3 kcal/mol | 67.8 °C
16 | GCACGGGGAAACCCATGC (((.(((....))).))) | -29.5 kcal/mol | 47 °C
17 | GATCGGATTACCGATC ((((((....)))))) | -38.7 kcal/mol | 58.2 °C
18 | GGTATTACGAAAGTAACC (((..(((....)))))) | -13.4 kcal/mol | 27.5 °C
19 | GCCCCGCGAAAGCTCGGC (((..((....))..))) | -20.3 kcal/mol | 38.8 °C
20 | GGCACCCGAAAGGGCGCC (((.(((....))).))) | -31.7 kcal/mol | 69 °C
21 | GCTTGGCGAAAGCCTTGC ((..(((....)))..)) | -18.1 kcal/mol | 43.5 °C
22 | GTTGCGCGAAAGCGAAC (((.(((....)))))) | -13.4 kcal/mol | 45.5 °C
23 | GCTTTTGGAAACAAAAAC (.(((((....))))).) | -13.2 kcal/mol | 26.6 °C

Row | Sequence | folding enthalpy [1] | Tm [2]
24 | GCGCCACGAAAGTGTCGC (((.(((....))).))) | -41.7 kcal/mol | 63.3 °C
25 | GATCCGATATCGGATC ((((((....)))))) | -39.9 kcal/mol | 59.2 °C
26 | CGTACCGGAAACGGAACG (((.(((....))).))) | -30.7 kcal/mol | 50.7 °C
27 | GAGTTGAAAAACTC (((((....))))) | -22 kcal/mol | 44.7 °C
28 | GACGACGAAAGTCTTGTC ((((((....)))..))) | -16.2 kcal/mol | 40.3 °C
29 | GATCTAGTGCTAGATC ((((((....)))))) | -31.1 kcal/mol | 44.3 °C
30 | GCTGCCGAAAGGCAAGC ((((((....))).))) | -19.2 kcal/mol | 66.7 °C
31 | GTGCACGAAAGTGCTCAC ((((((....)))..))) | -7.03 kcal/mol | 43.3 °C
32 | GGATGCGAAAGCAGTCC ((((((....))).))) | -22.3 kcal/mol | 52.4 °C
33 | GATCGTTACACGATC ((((((...)))))) | -36.1 kcal/mol | 58.4 °C
34 | GCGGGAATCCGC ((((....)))) | -27.9 kcal/mol | 68.3 °C
35 | GCTGGGCGAAAGCCGAGC (((.(((....))).))) | -38.5 kcal/mol | 58.6 °C
36 | GCGAACGAAAGTTCCCGC ((((((....)))..))) | -16.3 kcal/mol | 36.7 °C
37 | GTTCTCGAAAGAGTCAAC ((((((....)))..))) | -10.2 kcal/mol | 23.2 °C
38 | GGATCTGGAAACGGATCC (((((.(....).))))) | -38.4 kcal/mol | 51.6 °C
39 | GCCAAAACGAAAGTTGGC (((..(((....)))))) | -30.7 kcal/mol | 51.4 °C
40 | CGGTCGGAAACGATACCG ((((((....)))..))) | -26.9 kcal/mol | 41.2 °C
41 | GATCTTCTACAAGATC ((((((....)))))) | -30.3 kcal/mol | 41.9 °C
42 | GTGACCGGAAACGGTTAC ((.((((....)))).)) | -26.4 kcal/mol | 54.9 °C
43 | GTATAAACGAAAGTTTAC (((..(((....)))))) | -11.8 kcal/mol | 29.4 °C
44 | GTCGACGAAAGTCCAGAC ((((((....)))..))) | -16.1 kcal/mol | 38.9 °C
45 | GTGTGAGGAAACTCATAC ((.((((....)))).)) | -36.5 kcal/mol | 44.9 °C
46 | GTGAGTGGAAACACTTAC ((.((((....)))).)) | -28.8 kcal/mol | 44.8 °C

Row | Sequence | folding enthalpy [1] | Tm [2]
47 | GCTCCGCGAAAGCGGCGC ((.((((....)))).)) | -18.6 kcal/mol | 65.1 °C
48 | GACAGGGGAAACCCTGTC (((((((....))))))) | -42.6 kcal/mol | 66.4 °C
49 | GGGAACGAAAGTTGTCCC ((((((....)))..))) | -18.1 kcal/mol | 36.4 °C
50 | GTGTGCGGAAACGCATGC (..((((....))))..) | -15.9 kcal/mol | 49.6 °C
51 | GCAAAGGGAAACCTCTGC (((.(((....))).))) | -19.1 kcal/mol | 33.8 °C
52 | GCCTCCGGAAACGGAAGC ((.((((....)))).)) | -22.7 kcal/mol | 45.9 °C
53 | GGACCTGGAAACGGGTCC (((((.(....).))))) | -45 kcal/mol | 58.3 °C
54 | GCATTCGGAAACGAACGC ((.((((....)))).)) | -37.2 kcal/mol | 46.7 °C
55 | TAAGGGAAACCTTA (((((....))))) | -10.6 kcal/mol | 29.1 °C
56 | GCTAAGCGAAAGCGTTGC ((.(.((....)).).)) | -20 kcal/mol | 53.4 °C
57 | GCGTCTCCGAAAGGACGC (((..(((....)))))) | -33.1 kcal/mol | 56.8 °C
58 | GGAATACGAAAGTAGTCC (((.(((....))).))) | -33.9 kcal/mol | 51.8 °C
59 | GTTCGCGAAAGCGGCAAC ((((((....)))..))) | -10.2 kcal/mol | 26.8 °C
60 | GATCGAAATATCGATC ((((((....)))))) | -32.7 kcal/mol | 49 °C
61 | GACCGACCGAAAGGTGTC (((..(((....)))))) | -15.8 kcal/mol | 35.9 °C
62 | GATCGTAAACACGATC ((((((....)))))) | -36.9 kcal/mol | 52 °C
63 | GCCAGACGAAAGTCCGGC (((.(((....))).))) | -27.6 kcal/mol | 60.1 °C
64 | GAGGACGGAAACGTCTTC ((.((((....)))).)) | -17.8 kcal/mol | 47.3 °C
65 | GTACCAGGAAACTGATAC (((.(((....))).))) | -26.6 kcal/mol | 31.4 °C
66 | GGACTAGGAAACTAGCCC ((.((((....)))).)) | -24.5 kcal/mol | 42.1 °C
67 | GCAATGCGAAAGCGCTGC (((..((....))..))) | -20 kcal/mol | 49.2 °C
68 | GGTTATCGAAAGATCACC (((.(((....))).))) | -30.4 kcal/mol | 42.3 °C
69 | GCGGTGGGCCGC ((((....)))) | -13.9 kcal/mol | 65.8 °C

Row | Sequence | folding enthalpy [1] | Tm [2]
70 | GCCTAGCGAAAGCAAGGC ((((.((....)).)))) | -29.3 kcal/mol | 67.2 °C
71 | GCGTGGATACGC ((((....)))) | -28.2 kcal/mol | 66.6 °C
72 | GTCCACGAAAGTGGAGAC ((((((....)))..))) | -9.62 kcal/mol | 48.7 °C
73 | GCCTCCGAAAGGAAGGGC ((((((....)))..))) | -22.3 kcal/mol | 50.2 °C
74 | GGCGGTGGAAACACCGTC (.(((((....))))).) | -23.9 kcal/mol | 65.8 °C
75 | GCCATGCGAAAGCAGGC (((.(((....)))))) | -21.8 kcal/mol | 64.4 °C
76 | GTTATCCGAAAGGACAAC (((.(((....))).))) | -26.3 kcal/mol | 39.6 °C
77 | GGGCACGAAAGTGACCC ((((((....))).))) | -13.2 kcal/mol | 66.8 °C
78 | GTTCCCGAAAGGGAAAC ((((((....))).))) | -12.6 kcal/mol | 49.6 °C
79 | GCTATAGGAAACTGTAGC ((((.((....)).)))) | -32.8 kcal/mol | 43.5 °C
80 | GGTGGAGGAAACTCCGTC (..((((....))))..) | -15.4 kcal/mol | 37.8 °C
81 | GTTATCGAAAGATGAAC ((((((....))).))) | -13.2 kcal/mol | 26.4 °C
82 | GCAGAGAAATCTGC (((((....))))) | -23.1 kcal/mol | 50.6 °C
83 | GATCGGGGTACCGATC ((((((....)))))) | -34.5 kcal/mol | 65.7 °C
84 | GTCATACGAAAGTAGAC (((.(((....)))))) | -28.2 kcal/mol | 42.4 °C
85 | GTGGGCGGAAACGCCTAC ((.((((....)))).)) | -16.3 kcal/mol | 56.5 °C
86 | GTCACGGAAACGTGAC ((((((....)))))) | -34.4 kcal/mol | 69.2 °C
87 | GCGGTAGGAAACTATCGC (((.(((....))).))) | -37.9 kcal/mol | 53.7 °C
88 | GATCGGGGAACCGATC ((((((....)))))) | -34.1 kcal/mol | 65.3 °C
89 | GTAGGACGAAAGTCTAC (((.(((....)))))) | -17.2 kcal/mol | 43 °C
90 | GAGACCGAAAGGTTACTC ((((((....)))..))) | -12.8 kcal/mol | 34.8 °C
91 | GCTAGGCGAAAGCCTTGC ((.((((....)))).)) | -21.1 kcal/mol | 61.8 °C
92 | GGATGACGAAAGTCTCC (((.(((....)))))) | -20 kcal/mol | 48.6 °C
